Experiments:
[1] = test system: Plasmodium yoelii nigeriensis; experiment: Antimalarial activity against Plasmodium yoelii nigeriensis infected Swiss mice (Mus musculus) by intraperitoneal dose; type: functional; conditions: ip
How it was run: (§1)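 Infected mice dosed i.p. once daily for 4 days, with the first dose 1 h after i.p. inoculation with parasites. ED50 is the dose giving 50% inhibition of parasite growth versus vehicle-treated controls (equal volume of vehicle), read from a plot of activity (% of control) against log dose. P. berghei is the sensitive strain and P. yoelii nigeriensis the multidrug-resistant strain.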

Plasmodium falciparum = experiment: Antimalarial activity against chloroquine-resistant Plasmodium falciparum W2; type: functional, organism-based
Plasmodium berghei = experiment: Antimalarial activity against Plasmodium berghei infected Swiss mice (Mus musculus) by intraperitoneal dose; type: functional; conditions: ip; how it was run: as §1
[2] = Therapeutic index, ratio of LD50 for Swiss mice (Mus musculus) to […] for Plasmodium berghei infected Swiss mice (Mus musculus); conditions: read-out: Ratio LD50/ED50
How it was run: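 Ratio of acute LD50 to P. berghei ED50 in mice. LD50: one injection into four non-infected random-bred Swiss mice, deaths scored at 10 days. ED50: i.p. dosing once daily for 4 days, starting 1 h after i.p. parasite inoculation. Parasite growth inhibition is taken against vehicle-treated controls, and the value is read from % of control versus log dose.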

[3] = Toxicity in Swiss mouse after 10 days; type: organism-based; conditions: in vivo
How it was run: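 Acute toxicity: a single drug injection into four non-infected random-bred Swiss mice, with deaths recorded 10 days after injection.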

Mastomys coucha = experiment: Toxicity against Mastomys coucha assessed as methemoglobin levels at 15 mg/kg after 3 days; type: organism-based; design: dose 15 mg/kg; conditions: in vivo, 72 h
How it was run: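 Mastomys coucha dosed at 15 mg/kg per day for 3 days, then blood methemoglobin measured as % MetHb. A vehicle group served as control. Values are mean±SEM per group from a set of three experiments.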

Compound	ED50 [1] [mg/kg]	IC50 (Plasmodium falciparum) [nM]	ED50 (Plasmodium berghei) [mg/kg]	selectivity ratio [2]	LD50 at 240 h [3] [mg/kg]	Activity (Mastomys coucha) [%]
COc1cc(NC(C)(C)CCCN)c2nc(C(F)(F)F)ccc2n1	1.7	21	1.5	> 133	> 200	-0.11
COc1ccc2nc(OC(C)C)cc(NC3(CCCN)CC3)c2n1	0.41	47	0.31	> 645	> 200	-0.12
CC(C)Oc1cc(NC2(CCCN)CC2)c2ncccc2n1	0.38	100	0.29	603	175	-0.1
CCN(CC)CCCC(C)Nc1ccnc2cc(Cl)ccc12 (stereo unspecified) [CHLOROQUINE]			2			
COc1cc(NC(C)(C)CCCN)c2ncccc2n1	2.1	65	1.8	72	130	0.1
CC(C)Oc1cc(NC2(CCCN)CC2)c2nc(C(F)(F)F)ccc2n1	0.23	55	0.26	> 769	> 200	0.14
CCOc1cc(NC2(CCCN)CC2)c2nc(OC)ccc2n1	0.65	45	0.72	> 278	> 200	-0.1
COc1cc(NC(C)CCCN)c2ncccc2c1 (stereo unspecified) [PRIMAQUINE]		> 10000			55	3.4
CCOc1cc(NC(C)(C)CCCN)c2ncccc2n1	0.89	77	0.95	163	155	-0.12
COc1cc(NC(C)(C)CCCN)c2nc(OC)ccc2n1	2	33	1.6	> 125	> 200	0.13
COc1cc(NC2(CCCN)CC2)c2ncccc2n1	1.4	57	1.6	91	145	0.1
CC(C)Oc1cc(NC(C)(C)CCCN)c2ncccc2n1	0.28	110	0.33	506	167	-0.15
CCOc1cc(NC2(CCCN)CC2)c2nc(C(F)(F)F)ccc2n1	0.68	58	0.75	> 267	> 200	0.095
CCOc1cc(NC2(CCCN)CC2)c2ncccc2n1	1	72	0.88	183	161	-0.12

— ChEMBL document CHEMBL1137548, “Synthesis and evaluation of naphthyridine compounds as antimalarial agents” (Bioorg Med Chem Lett, 2007)
